According to the EternaBench riboswitch data:

System: MS2 coat protein
Assay: apparent Kd, MS2 coat protein; higher = weaker binding; RNA-MaP array; FMN 200 µM where present
How it was run: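 Stalled E. coli RNA polymerase transcribed the designs on Illumina sequencing-chip clusters. SNAP-549-labelled MS2 coat protein was titrated from 0.7 or 1.5 nM, doubling to 3 µM, without and then with constant ligand, in 100 mM Tris-HCl pH 7.5, 80 mM KCl, 4 mM MgCl2, BSA, DTT, yeast tRNA and Tween-20. Per-cluster binding curves were fitted to green signal normalised to red-channel RNA signal and control-cluster median Fmax. The apparent Kd is the median of the filtered fits.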

[1] = designed as: OFF switch for flavin mononucleotide, no ligand
[2] = ligand present: flavin mononucleotide, designed as: OFF switch for flavin mononucleotide
[3] = designed as: ON switch for flavin mononucleotide, no ligand
[4] = ligand present: flavin mononucleotide, designed as: ON switch for flavin mononucleotide

Row | Sequence | apparent Kd [1] | apparent Kd [2] | apparent Kd [3] | apparent Kd [4]
1 | CGAGUUUUUGAGAAGGCAUAUUAUAAUAUUCCACAUGUUUACAUGAGGAUCACCCAUGUUUACUAUGAGGAUAUCAGAAUGUCG | 4.72 nM | 4.54 nM | – | –
2 | AAAUGCAUAAAGGACACAUGAGGAUCACCCAUGUUUCUGUUCAAGGAUAUGAGGUGAAUGAUCCGUCAGAAGGUGAACUUGCUU | – | – | 180 nM | 400 nM
3 | UGGAUGGUAUGAGGAUAUGCGCGCGAAACGUGCGCAGAAGGCAUGUCAAUAGACAUGAGGAUCACCCAUGUAUUAUCCAUCCAA | – | – | 140 nM | 12.5 nM
4 | UUCGGCGCAGGAUAUGCGGUUCUGUGUUGAAUCGGCGCGGGACAUGAGGAUCACCCAUGUAGAAGGGUGUUGGG | 361 nM | 287 nM | – | –
5 | UUUUUGUCAGGAUAUCAAAAGUACUACUUCGGUAGUACUUUUGAGAAGGGACAUGAGGAUCACCCAUGUAGUUU | 61.4 nM | 285 nM | – | –
6 | CUGUCGAUAUCAGGAUAUCGUUUACAUACAUGAGGAUCACCCAUGUUGACAUGGAGCAUAAUUUGCGAGAAGGGAUAACGAUAG | – | – | 23.5 nM | 14.3 nM
7 | AAACUACUAGGAUAUACAACGGUGUCCUAACUACUAAGAAAACAUGAGGAUCACCCAUGUAGAAGGAGUAGUGA | 34.5 nM | 62.3 nM | – | –
8 | ACAGUGCGAGGAUAUACAUGAGGAUCACCCAUGUGAGAGAAAUAAGUGAGGAAGAAAAGUAGAAGGCGCGUUGA | 75.5 nM | 91.7 nM | – | –
9 | CCCAUCGCAUGAGGAUAUGCUCCGGUUUCCGGAGCAGAAGGCAUGUCAUAAGACAUGAGGAUCACCCAUGUAGUUAAGAUGGGA | – | – | 529 nM | 30.4 nM
10 | GAGAAGUCAGGAUAUGCAUGGCGGGACUUGCGUCGUGGCGUGCAGAAGGGACAUGAGGAUCACCCAUGUAAAGA | 53 nM | 49 nM | – | –
11 | GUAGCUAUCGGAGGAUAUUCAUUAUACAUGAGGAUCACCCAUGUUAAAGUGGGAGAAGGCCGAUAGCUACAAGAGCGAAAGCUC | – | – | 35.8 nM | 8.13 nM
12 | GUAGCAUACCGAGGAUAUUCAUACCGUAAUCGGACAUGAGGAUCACCCAUGUGGCGAAAGCCUUGGGAGAAGGCGGAAUGCUAC | – | – | 630 nM | 27.6 nM
13 | UGCUGGCGAGGAUAUGCUCGGGUUGCUUGUCGCGCGGUUGCACAUGAGGAUCACCCAUGUAGAAGGUGUCUGUG | 311 nM | 438 nM | – | –
14 | GGGUACAUCGGAGGAUAUCAUGGAAAUACAUGAGGAUCACCCAUGUCGAUGGAGACAUCGGAGAUUGAGAAGGCCGAUGUACCG | – | – | 27.3 nM | 6.38 nM
15 | UGGUACUAGGGAGGAUAUGGGAAGAUACAUGAGGAUCACCCAUGUUUAAGAAUGCCGAGAGGCGACUAGAAGGCCCUAGUACCU | – | – | 311 nM | 15.3 nM
16 | UAUAUAUAGGCAGGAUAUACAUGAAUAUAUAUAAUAUAAUAUAAUGUAACAUGAGGAUCACCCAUGUAGAAGGGCCAAUAUAUA | 30.6 nM | 59.9 nM | – | –
17 | GAAUUCGCAUGAGGAUAUGCACUCAUUUCAUGUGCAGAAGGUAUAACAUUAGACAUGAGGAUCACCCAUGUAUUGGUCAGUAAC | – | – | 15 nM | 13.4 nM
18 | AUUGUAGUUGUGAGGAUAUCGUUGAUUUUUUGAAACGAGAAGGCACAUGAGGAUCACCCAUGUAAGUUGUAGGU | 80.6 nM | 315 nM | – | –
19 | AAUAUGUUGCAGAAGGUUAUAUUUUUUUCGUUCCUCAUGACAUGAGGAUCACCCAUGUAUUUGUUGAAGGAUAUGCAAUAUAUU | 19.9 nM | 17.6 nM | – | –
20 | CCAGCAAAUGUAAGGAUAUGCUGGUCCUUGGAUCAGCAGAAGGUACAUGAGGAUCACCCAUGUCGUGGAGCUGG | 29.4 nM | 160 nM | – | –
21 | AAUUUAAUACAUGAGGAUCACCCAUGUAAUACUAGUAAGAUCUAGGAUAUCAGCUCGAUUAGAGCUGAGAAGGAGAUCACAUGU | – | – | 92.9 nM | 27.9 nM

Row | Sequence | apparent Kd [1] | apparent Kd [2] | apparent Kd [3] | apparent Kd [4]
22 | UGAUCGAGAGAUCUUAGAUUCUGGUAGGAUAUACAUUAUAGAAGAUAUACAUGAGGAUCACCCAUGUAGAAGGACUAGAGUCUA | 6.73 nM | 9.72 nM | – | –
23 | AGUGUCAUCGAGAAGGCCUCAACAUGAGGAUCACCCAUGUUGCAAAAUGGGAGGAUAUCGCGCAAAAAGCUACGUUUCGUAGCA | – | – | 43.1 nM | 6.96 nM
24 | CAGUCUACAGGAUAUACAUGAGGAUCACCCAUGUGUAUUCACUUUCAGUAGUCCAUAUGUAGAAGGGUAGACUG | 15.9 nM | 22.5 nM | – | –
25 | GUGUUACAUGAGGAUCACCCAUGUUGUUUUAGAUAAGGAUAUAUGGUAACGAGAGAAAUAAUAGAAGGUAUUAGGC | – | – | 33.4 nM | 23.1 nM
26 | CUUUAACACCAGAAGGACAUGAGGAUCACCCAUGUAGGAUAUGGGACUCCUAGUAGGCAUAUUGUGCUUCCGGUAGGACAAGGA | – | – | 478 nM | 62.2 nM
27 | AACCGGGAGAAGCAGGAUAUUGCCUCUUCAACAUGAGGAUCACCCAUGUAAGUAAAUUGACGAUACAAGAAGGGCUGCUCCUUAC | – | – | 118 nM | 38.1 nM
28 | AGCAUCUGAGGAUAUACUGGGUAUGGAAGGCGAAGGGCCAGACAUGAGGAUCACCCAUGUAGAAGGCAGUUUGC | 79.3 nM | 32.9 nM | – | –
29 | GCAUACAUUCGAGGAUAUCGGUGAACAAAUUAACGAGAAGGCGAUAUAAUUUUUAAACUUAUUGACAUGAGGAUCACCCAUGUA | – | – | 23.2 nM | 20.8 nM
30 | GUCAAGUGAGGAUAUGAUUGUACAACAGACUAACAUCUACAUCAGAAGGCACAUGAGGAUCACCCAUGUUUGUC | 17.7 nM | 15.8 nM | – | –
31 | GGGCUCCCGCAGAAGGUGACAAAGUGUUCAUGUCAAGGAUAUGUGGUUCACAUGAGGAUCACCCAUGUAGGGCCCGUUAGGAAC | – | – | 97.3 nM | 23.9 nM
32 | UUACCUCAUGAGAAGGACAUGAGGAUCACCCAUGUAGGAUAUCGUGGGAGACAGGUAUUGAAUCUUCGGAUUCAAUACCUGUCU | – | – | 418 nM | 25.5 nM
33 | UUUAUGGGACAGAAGGGCAUUUACAUGAGGAUCACCCAUGUUCAUCAUUGCAGGAUAUGUAUUACAUGAGGAUCACCUAUGUUC | – | – | 170 nM | 82.5 nM
34 | AGUCCACAUGAGGAUCACCCAUGUGAGGAUAUCGAUGUCCCAGGGCGGGUGCGGGACUCGAGAAGGCACUAGGU | 34.5 nM | 110 nM | – | –
35 | GUACUGACAGGAUAUACAUGAGGAUCACCCAUGUCCUUGUGCUGACAAAAGUCAGCACGUAGAAGGGUCUGUAC | 22.9 nM | 207 nM | – | –
36 | GCUCGUCGUGGAAGAGCAAAAGGACAGGAUAUCGCUUAAACAUGAGGAUCACCCAUGUCCGUUAACGAGAAGGGUCGAAUAAAU | – | – | 138 nM | 24.3 nM
37 | UUGGACGUCGUAGGAUAUGUAGGAUAUUCCUACAUGAGGAUCACCCAUGUUGACAUGGAAUAAGGACAGAAGGACGAUGUCCAU | – | – | 23.4 nM | 5.28 nM
38 | UAUUGUUCCUGAGGAUAUCAGUUGUUUGCAUUAUGAGAAGGCAGUACAUGAGGAUCACCCAUGUUGGGAUUUGAUAGAAUGAUA | – | – | 185 nM | 195 nM
39 | CAGUGCAUUGAGAAGGGACACCGGGAUCCCAACUUCUCUCAUAACGGACAUGAGGAUCACCCAUGUCAGGAUAUCAACGUUUAG | 23.1 nM | 16.7 nM | – | –
40 | UUAAAUCGAAACAUGAGGAUCACCCAUGUGUUGUAAUUAAUAUAGGAUAUGUAUAUACUUUUAUAAUAGAAGGAUGAUAAUACU | – | – | 15.4 nM | 11.1 nM
41 | CCUUAGUAAGGAUAUCAGCUUAUAGAGUUGGUAAUGAGAGCUGAGAAGGUACAUGAGGAUCACCCAUGUUAGUU | 21.1 nM | 35.1 nM | – | –
42 | GGGUACAUCGGAGGAUAUCAUGUAAAUACAUGAGGAUCACCCAUGUCGAUGGAUACAUCGGAGAUUGAGAAGGCCGAUGUACCG | – | – | 13 nM | 5.34 nM
